The source of these data is ChEMBL document CHEMBL4387760, “Synthesis of oxytocin derivatives lipidated via a carbonate or carbamate linkage as a long-acting therapeutic agent for social impairment-like behaviors” (Bioorg Med Chem, 2019).

Activity calls are given as the source filed them. No cut-off for these calls is given here.

The EC50 is the concentration that produces a half-maximal response. By Emax is commonly meant the maximal effect, on the per cent scale that the assay sets.

For one experiment, the target named is Vasopressin V1a receptor (Homo sapiens, UniProt P37288). In words: Agonist activity at human V1A receptor expressed in HEK293 cells assessed as intracellular calcium level measured at 3 secs interval for 5 mins by fura-2/AM dye based micro spectrofluorometric method. Type of experiment: functional, cell-based. The method in brief:
(§1)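 HEK-293 cells stably expressing the receptor (G418-selected) were loaded with fura-2/AM for 30 min at 37 °C and washed in HEPES-buffered saline, pH 7.4. Fluorescence was read at 37 °C with 340/380 nm excitation, and F340/F380 was normalized to the 10 s baseline. Responses were expressed as % of the OT maximum (OTR) or the AVP maximum (V1A), with EC50 from 3 independent experiments at 20 cells/dish.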

The next experiment concerns the target T1, Vasopressin V1b receptor (Homo sapiens, UniProt P47901).
T1 sequence (P47901 whole entry): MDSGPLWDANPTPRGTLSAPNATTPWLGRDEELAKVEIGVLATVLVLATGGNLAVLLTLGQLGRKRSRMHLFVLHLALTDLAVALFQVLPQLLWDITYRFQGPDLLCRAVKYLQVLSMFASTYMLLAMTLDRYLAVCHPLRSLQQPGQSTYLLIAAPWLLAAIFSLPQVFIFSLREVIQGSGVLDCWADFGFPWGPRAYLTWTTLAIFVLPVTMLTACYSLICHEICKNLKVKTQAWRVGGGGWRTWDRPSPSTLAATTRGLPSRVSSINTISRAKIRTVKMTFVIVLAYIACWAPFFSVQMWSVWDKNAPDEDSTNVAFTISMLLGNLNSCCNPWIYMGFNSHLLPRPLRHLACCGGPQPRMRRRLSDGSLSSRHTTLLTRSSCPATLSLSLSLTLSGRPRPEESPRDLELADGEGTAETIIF
In words: Agonist activity at human V1B receptor expressed in HEK293 cells assessed as intracellular calcium level measured at 3 secs interval for 5 mins by fura-2/AM dye based micro spectrofluorometric method. Type of experiment: functional, cell-based. In general terms: Calcium assays in cells follow changes in intracellular calcium, usually with a dye or a luminescent sensor.

In experiment [1] the target is T2, Oxytocin receptor (Homo sapiens) (UniProt P30559).
T2 sequence (whole entry): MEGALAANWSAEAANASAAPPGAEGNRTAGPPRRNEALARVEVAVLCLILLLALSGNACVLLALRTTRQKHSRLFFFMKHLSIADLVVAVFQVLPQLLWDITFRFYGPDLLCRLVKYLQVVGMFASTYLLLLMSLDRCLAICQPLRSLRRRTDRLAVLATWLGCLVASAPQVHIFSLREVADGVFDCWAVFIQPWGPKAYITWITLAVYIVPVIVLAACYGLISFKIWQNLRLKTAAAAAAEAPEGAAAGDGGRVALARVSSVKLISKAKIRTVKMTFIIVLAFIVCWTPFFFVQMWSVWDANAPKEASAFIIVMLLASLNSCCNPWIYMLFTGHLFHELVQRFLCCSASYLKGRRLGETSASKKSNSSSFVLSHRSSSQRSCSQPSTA
In words: Agonist activity at human OTR receptor expressed in HEK293 cells measured at 3 secs interval for 5 mins by fura-2/AM dye based micro spectrofluorometric method relative to OT. It is filed as cell-based. The method, boiled down: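 HEK-293 cells stably expressing human OTR (G418-selected) were loaded with fura-2/AM (final […] as printed) at 37 °C for 30 min, then washed in HEPES-buffered saline, pH 7.4. F340/F380 ratio was read every 3 s for 5 min at 37 °C, normalized to 10-s pre-application baseline, as % of maximal OT response. Three independent experiments, 20 cells per dish; EC50 derived.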

Experiment [2] has as its system Mus musculus. In words: Improvement in paternal nurturing behavior in CD38 knock out Slc:ICR mouse sire model of autism spectrum disorder assessed as parental scores to retrieve pups by sires at 100 ng/100 g, ip administered as single dose measured after 30 mins by parental retrieval test (reference value: 0 +/- 0 No units). Type of experiment: functional.
Experiment [3] has as its system Mus musculus. In words: Improvement in paternal nurturing behavior in CD38 knock out Slc:ICR mouse sire model of autism spectrum disorder assessed as parental scores to retrieve pups by sires at 100 ng/100 g, ip administered as single dose measured after 24 hrs by parental retrieval test (reference value: 0 +/- 0 No units). Type of experiment: functional.
The target in a further experiment is T3, Oxytocin receptor (Homo sapiens, UniProt P30559).
T3 sequence (P30559 whole entry): T2 sequence (whole entry)
In words: Agonist activity at human OTR receptor expressed in HEK293 cells assessed as intracellular calcium level measured at 3 secs interval for 5 mins by fura-2/AM dye based micro spectrofluorometric method. Type of experiment: functional, cell-based. The method, boiled down: as §1

Experiment [4] deals with Mus musculus. In words: Improvement in paternal nurturing behavior in CD38 knock out Slc:ICR mouse sire model of autism spectrum disorder assessed as increase in parental scores to retrieve pups by sires at 100 ng/100 g, ip administered as single dose measured after 12 hrs by parental retrieval test. It is filed as functional, organism-based. The method, boiled down: (§2)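 This time-course test used CD38KOCC sires (Slc:ICR) paired with females. Each received a single ip dose of 100 ng/100 g body weight in PBS, with PBS as vehicle control. Paternal pup-retrieval scores were recorded at successive times after injection, including 6, 12, 24 and 48 h. Treatment effects were analysed by two-way ANOVA.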

Experiment [5] concerns Mus musculus. In words: Improvement in paternal nurturing behavior in CD38 knock out Slc:ICR mouse sire model of autism spectrum disorder assessed as increase in parental scores to retrieve pups by sires at 100 ng/100 g, ip administered as single dose measured after 24 hrs by parental retrieval test. Type of experiment: functional, organism-based.
Experiment [6] has as its system Mus musculus. In words: Improvement in paternal nurturing behavior in CD38 knock out Slc:ICR mouse sire model of autism spectrum disorder assessed as increase in parental scores to retrieve pups by sires at 100 ng/100 g, ip administered as single dose measured after 48 hrs by parental retrieval test. Type of experiment: functional, organism-based. The method in brief: as §2

Experiment [7] has as its system Mus musculus. The experiment is described as follows: Improvement in paternal nurturing behavior in CD38 knock out Slc:ICR mouse sire model of autism spectrum disorder assessed as parental scores to retrieve pups by sires at 100 ng/100 g, ip administered as single dose measured after 6 hrs by parental retrieval test. Type of experiment: functional, organism-based. The method in brief:
as §2

Sequence of Vasopressin V1a receptor (P37288 whole entry): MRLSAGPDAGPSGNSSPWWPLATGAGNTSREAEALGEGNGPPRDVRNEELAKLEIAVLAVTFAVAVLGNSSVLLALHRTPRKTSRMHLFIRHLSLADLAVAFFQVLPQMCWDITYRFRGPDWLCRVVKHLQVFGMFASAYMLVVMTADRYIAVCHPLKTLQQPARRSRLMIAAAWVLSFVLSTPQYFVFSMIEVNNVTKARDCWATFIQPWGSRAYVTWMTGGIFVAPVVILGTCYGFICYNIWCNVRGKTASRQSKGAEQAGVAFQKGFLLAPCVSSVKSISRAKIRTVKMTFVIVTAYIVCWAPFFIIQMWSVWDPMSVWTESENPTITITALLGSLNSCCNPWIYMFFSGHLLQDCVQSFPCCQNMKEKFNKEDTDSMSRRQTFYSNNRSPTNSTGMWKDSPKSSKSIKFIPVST

For the molecule `CCCCCCCCCCCCCCCC(=O)N[C@H]1CSSC[C@@H](C(=O)N2CCC[C@H]2C(=O)N[C@@H](CC(C)C)C(=O)NCC(N)=O)NC(=O)[C@H](CC(N)=O)NC(=O)[C@H](CCC(N)=O)NC(=O)[C@H]([C@@H](C)CC)NC(=O)[C@H](Cc2ccc(OC(=O)OCCCCCCCCCCCCCC)cc2)NC1=O`, the EC50 on Vasopressin V1a receptor and at Vasopressin V1b receptor was above 100 µM throughout. This molecule yielded an Emax in experiment [1] of 15.3%. Also, the Activity in the experiment on Mus musculus [2] came to 6.8; with Mus musculus [3] it was 3.1.

`CCCCCCCCCCCCCCCCOC(=O)Oc1ccc(C[C@@H]2NC(=O)[C@@H](NC(=O)CCCCCCCCCCCCCCC)CSSC[C@@H](C(=O)N3CCC[C@H]3C(=O)N[C@@H](CC(C)C)C(=O)NCC(N)=O)NC(=O)[C@H](CC(N)=O)NC(=O)[C@H](CCC(N)=O)NC(=O)[C@H]([C@@H](C)CC)NC2=O)cc1`: the EC50 at Oxytocin receptor, at Vasopressin V1a receptor and at Vasopressin V1b receptor was above 100 µM throughout. Besides, in experiment [1], the Emax worked out at 0%. Moreover, the Activity with Mus musculus [2] is reported as 2; with Mus musculus [3], 5.2. The outcome in the experiment with Mus musculus [4] and in the experiment on Mus musculus [5] was Active. In addition, the outcome in the experiment on Mus musculus [6] was inactive.

As to `CCCCCCCCCCCCCCCNC(=O)Oc1ccc(C[C@@H]2NC(=O)[C@@H](NC(=O)CCCCCCCCCCCCCCC)CSSC[C@@H](C(=O)N3CCC[C@H]3C(=O)N[C@@H](CC(C)C)C(=O)NCC(N)=O)NC(=O)[C@H](CC(N)=O)NC(=O)[C@H](CCC(N)=O)NC(=O)[C@H]([C@@H](C)CC)NC2=O)cc1`, the EC50 is above 10 µM at Oxytocin receptor, above 100 µM on Vasopressin V1a receptor and above 100 µM on Vasopressin V1b receptor. The Activity with Mus musculus [2] was 2; in the experiment on Mus musculus [3], 3.1.

Regarding `CCCCCCCCCCCCCCCC(=O)N[C@H]1CSSC[C@@H](C(=O)N2CCC[C@H]2C(=O)N[C@@H](CC(C)C)C(=O)NCC(N)=O)NC(=O)[C@H](CC(N)=O)NC(=O)[C@H](CCC(N)=O)NC(=O)[C@H]([C@@H](C)CC)NC(=O)[C@H](Cc2ccc(OC(=O)NCCCCCCCCCCCCCC)cc2)NC1=O`, the EC50 at Oxytocin receptor, on Vasopressin V1a receptor and on Vasopressin V1b receptor was above 100 µM throughout. Besides, the Emax in experiment [1] came to 0%. In addition, the Activity in the experiment with Mus musculus [2] came to 3.3; in the experiment with Mus musculus [3], 3.6.

Regarding `CCCCCCCCCCCCCCCCNC(=O)Oc1ccc(C[C@@H]2NC(=O)[C@@H](NC(=O)CCCCCCCCCCCCCCC)CSSC[C@@H](C(=O)N3CCC[C@H]3C(=O)N[C@@H](CC(C)C)C(=O)NCC(N)=O)NC(=O)[C@H](CC(N)=O)NC(=O)[C@H](CCC(N)=O)NC(=O)[C@H]([C@@H](C)CC)NC2=O)cc1`, the EC50 at Oxytocin receptor, at Vasopressin V1a receptor and at Vasopressin V1b receptor was above 100 µM in each case. The same molecule gave an Emax in [1] of 0%. In addition, the values for the Activity with Mus musculus [2] and in the experiment with Mus musculus [3] were 1.9 and 3.4, respectively.

Take `CC[C@H](C)[C@@H]1NC(=O)[C@H](Cc2ccc(O)cc2)NC(=O)[C@@H](N)CSSC[C@@H](C(=O)N2CCC[C@H]2C(=O)N[C@@H](CC(C)C)C(=O)NCC(N)=O)NC(=O)[C@H](CC(N)=O)NC(=O)[C@H](CCC(N)=O)NC1=O` [OXYTOCIN]: the Activity is 5.3 in the experiment with Mus musculus [2] and 0 in the experiment on Mus musculus [3]. The result in the experiment on Mus musculus [7] was inactive.

As for `CCCCCCCCCCCCCCCOC(=O)Oc1ccc(C[C@@H]2NC(=O)[C@@H](NC(=O)CCCCCCCCCCCCCCC)CSSC[C@@H](C(=O)N3CCC[C@H]3C(=O)N[C@@H](CC(C)C)C(=O)NCC(N)=O)NC(=O)[C@H](CC(N)=O)NC(=O)[C@H](CCC(N)=O)NC(=O)[C@H]([C@@H](C)CC)NC2=O)cc1`, the EC50 at Oxytocin receptor, at Vasopressin V1a receptor and on Vasopressin V1b receptor was above 100 µM throughout. The molecule further gave an Emax in experiment [1] of 0%. For the same molecule, the Activity is recorded as 3.9 in the experiment with Mus musculus [2] and 2.9 in the experiment with Mus musculus [3].
